From PMC6777341 (ACS chemical neuroscience, 2017)
Marks after values point to notes of the source that are not given here.

How the values were obtained:
[1] = target: human NPFFR1 (Homo sapiens, UniProt Q9GZQ6); experiment: Lance cAMP assay, NPFFR1-CHO cells; type: cell-based
[2] = target: human NPFFR2 (Homo sapiens, UniProt Q9Y5X5); experiment: Lance cAMP assay, NPFFR2-CHO cells; type: cell-based
[3] = target: human NPFF2 receptor (Homo sapiens, UniProt Q9Y5X5); experiment: NPFF2 calcium mobilization assay; type: cell-based; details: for Ca^2+ NPFF2 Ke: Table 1
[4] = tested on: NPFF receptors; experiment: Curve-shift assays, type of antagonism; type: cell-based, human; details: standard incubation; typical competitive profile with longer incubations
[5] = target: human NPFF1 receptor (Homo sapiens, UniProt Q9GZQ6); experiment: NPFF1 calcium mobilization assay; type: cell-based; details: for Ca^2+ NPFF1 Ke: Table 1
[6] = tested on: fentanyl-induced hyperalgesia; experiment: Fentanyl-induced hyperalgesia; type: in vivo, rat; details: rats, i.p., day 1 after fentanyl, N=6
[7] = tested on: MDCK-MDR1 cells; experiment: Bidirectional MDCK-MDR1 permeability assay; type: in vitro ADME
Summary of the method: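 MDCK-MDR1 cells at passage 5 were grown 3 days on polycarbonate Transwell supports in DMEM/10% FBS, then rinsed and equilibrated 30 min at 37 °C in HBSS with 10 mM HEPES, 0.25% BSA, pH 7.4, and TEER was measured. Test compound at 10 μM was added apically (A-to-B) or basolaterally (B-to-A) at 37 °C with agitation.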

[8] = footnote c: pre-incubation 45 min or 1 hr
[9] = apparent Ke from right shift of NPFF curve, 15 min pretreatment

Chain of human NPFFR1 (Q9GZQ6 whole entry): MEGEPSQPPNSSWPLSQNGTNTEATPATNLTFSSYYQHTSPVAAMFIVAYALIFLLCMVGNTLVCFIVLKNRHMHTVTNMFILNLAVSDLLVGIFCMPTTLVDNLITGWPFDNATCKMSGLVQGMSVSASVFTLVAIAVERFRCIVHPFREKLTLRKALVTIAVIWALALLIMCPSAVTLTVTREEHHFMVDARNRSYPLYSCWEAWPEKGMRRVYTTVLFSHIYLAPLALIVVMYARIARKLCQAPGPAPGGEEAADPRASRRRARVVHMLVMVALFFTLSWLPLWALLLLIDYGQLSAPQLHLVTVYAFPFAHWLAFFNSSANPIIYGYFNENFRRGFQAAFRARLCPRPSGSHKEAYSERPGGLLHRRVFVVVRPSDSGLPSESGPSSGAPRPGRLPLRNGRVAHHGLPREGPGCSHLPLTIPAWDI
Chain of human NPFF1 receptor (Q9GZQ6 whole entry): as above
Chain of human NPFFR2 (Q9Y5X5 whole entry): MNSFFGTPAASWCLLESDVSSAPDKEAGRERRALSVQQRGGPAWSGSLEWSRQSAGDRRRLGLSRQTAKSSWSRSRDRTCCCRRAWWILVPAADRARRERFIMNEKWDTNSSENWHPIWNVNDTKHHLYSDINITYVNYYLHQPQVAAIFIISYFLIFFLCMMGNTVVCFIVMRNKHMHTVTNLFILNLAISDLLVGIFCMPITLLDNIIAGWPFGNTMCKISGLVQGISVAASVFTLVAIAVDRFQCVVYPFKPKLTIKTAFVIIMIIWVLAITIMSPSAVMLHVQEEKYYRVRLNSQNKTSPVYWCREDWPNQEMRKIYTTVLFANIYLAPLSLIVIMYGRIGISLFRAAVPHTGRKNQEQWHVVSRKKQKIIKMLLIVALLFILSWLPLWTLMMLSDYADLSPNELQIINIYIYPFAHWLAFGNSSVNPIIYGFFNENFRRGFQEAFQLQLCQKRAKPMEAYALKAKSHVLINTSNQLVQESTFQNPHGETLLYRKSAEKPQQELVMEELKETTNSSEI
Chain of human NPFF2 receptor (Q9Y5X5 whole entry): as above

In the case of `COc1ccc(CN[C@H]2C[C@@H](C(=O)NCc3ccccc3)N(Cc3ccccc3Cl)C2)cc1` [Compound 23, (2S,4S)-N-Benzyl-1-[(2-chlorophenyl)methyl]-4-{[(4-methoxyphenyl)methyl]amino} pyrrolidine-2-carboxamide], the “cAMP NPFF1 Ke” value ([1]; Table 1) is reported as 1.72 ± 0.32 µM, the “cAMP NPFF2 Ke” value ([2]; Table 1) is reported as 3.90 ± 1.1 µM and the “Ca^2+ NPFF2 Ke” value [3, 8] is reported as 2.01 ± 0.44^c μM. The “type of antagonism in curve-shift assays” value [4] was “insurmountable antagonism”, the “Ca^2+ NPFF1 Ke” value [5, 8] was 0.78 ± 0.08^c μM and the “NPFF1 Ke” value ([5]; calcium mobilization assay) was 0.78 µM.

`CSc1ccc(CN[C@H]2C[C@@H](C(=O)NCCc3ccc(F)c(F)c3)N(Cc3ccccc3Cl)C2)cc1` [Compound 47, (2S,4S)-1-[(2-Chlorophenyl)methyl]-N-[2-(3,4-difluorophenyl)ethyl]-4-{[(4-(methylthio)phenyl)methyl]amino}pyrrolidine-2-carboxamide] was tested, and the Kb [1] was 1070 ± 270 nM and the Kb [2] was > 10000 nM.

Work on `COc1ccc(CN[C@H]2C[C@@H](C(=O)NCCc3ccc(Cl)cc3)N(Cc3ccccc3Cl)C2)cc1` [Compound 32, (2S,4S)-N-[2-(4-Chlorophenyl)ethyl]-1-[(2-chlorophenyl)methyl]-4-{[(4-methoxyphenyl)methyl]amino}pyrrolidine-2-carboxamide] yielded a Kb [1] of 1490 ± 100 nM, a Kb [2] of 2530 ± 360 nM and a Kb [3] of 1830 ± 90 nM. The “type of antagonism in curve-shift assays” value [4] was “insurmountable antagonism” and the Kb [5] was 990 ± 220 nM.

`COc1ccc(CN[C@H]2C[C@@H](C(=O)NCCc3ccc(C(C)(C)C)cc3)N(Cc3ccccc3Cl)C2)cc1` [Compound 31, (2S,4S)-N-[2-(4-tert-Butylphenyl)ethyl]-1-[(2-chlorophenyl)methyl]-4-{[(4-methoxyphenyl)methyl]amino}pyrrolidine-2-carboxamide] showed a Kb [3] of 2420 ± 260 nM.

With `CCN(CC)C(=O)[C@@H]1C[C@H](NCc2ccc(OC)cc2)CN1Cc1ccccc1Cl` [Compound 40, (2S,4S)-1-[(2-Chlorophenyl)methyl]-N,N-diethyl-4-{[(4-methoxyphenyl)methyl]amino} pyrrolidine-2-carboxamide] the “Ca^2+ NPFF2 Ke” value [3, 9] was 4.93 ± 0.02^b μM, the “Ca^2+ NPFF1 Ke” value [5, 9] was 2.90 ± 0.15 µM and the “NPFF1 Ke” value ([5]; calcium mobilization assay) was 2.90 µM.

For `CNC(=O)[C@@H]1C[C@H](NCc2ccc(OC)cc2)CN1Cc1ccccc1Cl` [Compound 10, (2S,4S)-1-[(2-Chlorophenyl)methyl]-4-{[(4-methoxyphenyl)methyl]amino}-N-methylpyrrolidine-2-carboxamide], the “NPFF2 antagonist activity (in words)” value ([3]; calcium mobilization assay) was “inactive” and the “NPFF1 antagonist activity (in words)” value ([5]; calcium mobilization assay) was “inactive”.

In the case of `CCCN(CCC)C(=O)[C@@H]1C[C@H](NCc2ccc(OC)cc2)CN1Cc1ccccc1Cl` [Compound 41, (2S,4S)-1-[(2-Chlorophenyl)methyl]-4-{[(4-methoxyphenyl)methyl]amino}-N,N-dipropylpyrrolidine-2-carboxamide], the Kb [1] is reported as 2310 ± 420 nM, the Kb [2] is reported as > 10000 nM and the “type of antagonism in curve-shift assays” value [4] is reported as “insurmountable antagonism”.

With `CCCCCNC(=O)[C@@H]1C[C@H](NCc2ccc(OC)cc2)CN1Cc1ccccc1Cl` [Compound 16, (2S,4S)-1-[(2-Chlorophenyl)methyl]-4-{[(4-methoxyphenyl)methyl]amino}-N-pentylpyrrolidine-2-carboxamide] the “doses significantly different from vehicle (Bonferroni post hoc)” value [6] was “significant differences at 10 and 32 mg/kg”, the Kb [1] was 360 ± 80 nM and the “Hill slope of NPFF + compound curve” value ([1]; cAMP assay, NPFF1 cells) was 1.3. For the same molecule, the “Hill slope of NPFF + compound curve” value ([2]; cAMP assay, FF2 cells) was 1.3, the “rate B to A” value ([7]; MDCK-MDR1) was 6.7e-06 cm/s and the “rate apical (A) to basolateral (B)” value ([7]; MDCK-MDR1) was 7.6e-06 cm/s. For the same molecule, the Pgp substrate status ([7]; as indicated by the efflux ratio) was “not Pgp substrates”, the “Hill slope of NPFF + compound curve” value ([3]; calcium mobilization assay, FF2 cells) was 1.1 and the “Hill slope of NPFF + compound curve” value ([5]; calcium mobilization assay, NPFF1 cells) was 1.7.

With `COc1ccc(CN[C@H]2C[C@@H](C(=O)NC(C)(C)C)N(Cc3ccccc3Cl)C2)cc1` [Compound 15, (2S,4S)-N-tert-Butyl-1-[(2-chlorophenyl)methyl]-4-{[(4-methoxyphenyl)methyl]amino} pyrrolidine-2-carboxamide] the “Ca^2+ NPFF2 Ke” value [3, 8] was 1.26 ± 0.8^c μM and the “Ca^2+ NPFF1 Ke” value [5, 9] was 1.88 ± 0.21 µM.

In the case of `CCC(C)NC(=O)[C@@H]1C[C@H](NCc2ccc(OC)cc2)CN1Cc1ccccc1Cl` (stereo partly drawn) [Compound 14, (2S,4S)-N-(Butan-2-yl)-1-[(2-chlorophenyl)methyl]-4-{[(4-methoxyphenyl)methyl]amino} pyrrolidine-2-carboxamide], the “Ca^2+ NPFF2 Ke” value [3, 9] is reported as 3.68 ± 0.35^b μM and the “Ca^2+ NPFF1 Ke” value [5, 9] is reported as 1.50 ± 0.06 µM.

With `COc1ccc(CN[C@H]2C[C@@H](C(=O)NCCc3ccc(F)c(F)c3)N(Cc3ccccc3Cl)C2)cc1` [Compound 34, (2S,4S)-1-[(2-Chlorophenyl)methyl]-N-[2-(3,4-difluorophenyl)ethyl]-4-{[(4-methoxyphenyl)methyl]amino}pyrrolidine-2-carboxamide] the Kb [3] was 3490 ± 1400 nM.

In the case of `CCCCCNC(=O)[C@@H]1C[C@H](NCc2ccc(SC)cc2)CN1Cc1ccccc1Cl` [Compound 43, (2S,4S)-1-[(2-Chlorophenyl)methyl]-4-{[(4-(methylthio)phenyl)methyl]amino}-N-pentylpyrrolidine-2-carboxamide], the Kb [1] is reported as 1070 ± 200 nM and the Kb [2] is reported as 2740 ± 210 nM.

`COc1ccc(CN[C@H]2C[C@@H](C(=O)NCCc3ccc(F)cc3)N(Cc3ccccc3Cl)C2)cc1` [Compound 35, (2S,4S)-1-[(2-Chlorophenyl)methyl]-N-[2-(4-fluorophenyl)ethyl]-4-{[(4-methoxyphenyl)methyl]amino}pyrrolidine-2-carboxamide] was tested, and the Kb [1] was 1410 ± 180 nM and the Kb [2] was > 10000 nM.

`CCCCCCCCCCNC(=O)[C@@H]1C[C@H](NCc2ccc(OC)cc2)CN1Cc1ccccc1Cl` [Compound 19, (2S,4S)-1-[(2-Chlorophenyl)methyl]-N-decyl-4-{[(4-methoxyphenyl)methyl]amino} pyrrolidine-2-carboxamide] was tested, and the “Ca^2+ NPFF1 Ke” value [5, 8] was >10^b,c μM and the “NPFF1 antagonist activity (in words)” value ([5]; calcium mobilization assay) was “completely abolished”.

For `COc1ccc(CN[C@H]2C[C@@H](C(=O)NCCc3ccc(OC)c(OC)c3)N(Cc3ccccc3Cl)C2)cc1` [Compound 27, (2S,4S)-1-[(2-Chlorophenyl)methyl]-N-[2-(3,4-dimethoxyphenyl)ethyl]-4-{[(4-methoxyphenyl)methyl]amino}pyrrolidine-2-carboxamide], the Kb [1] was 1520 ± 110 nM and the Kb [2] was > 10000 nM.

In the case of `CCNC(=O)[C@@H]1C[C@H](NCc2ccc(OC)cc2)CN1Cc1ccccc1Cl` [Compound 11, (2S,4S)-1-[(2-Chlorophenyl)methyl]-N-ethyl-4-{[(4-methoxyphenyl)methyl]amino} pyrrolidine-2-carboxamide], the “Ca^2+ NPFF2 Ke” value [3, 9] is reported as >10^b μM, the “NPFF2 antagonist activity (in words)” value ([3]; calcium mobilization assay) is reported as “inactive” and the “Ca^2+ NPFF1 Ke” value [5, 9] is reported as >10^b μM. For the same molecule, the “NPFF1 Ke” value ([5]; calcium mobilization assay) was > 10 µM and the “NPFF1 antagonist activity (in words)” value ([5]; calcium mobilization assay) was “inactive”.

`COc1ccc(CN[C@H]2C[C@@H](C(=O)NCCc3ccccc3)N(Cc3ccccc3Cl)C2)cc1` [Compound 24, (2S,4S)-1-[(2-Chlorophenyl)methyl]-4-{[(4-methoxyphenyl)methyl]amino}-N-(2-phenylethyl)pyrrolidine-2-carboxamide] was tested, and the Kb [3] was 2340 ± 310 nM.

`COc1ccc(CN[C@H]2C[C@@H](C(=O)NCCc3ccc(N(C)C)cc3)N(Cc3ccccc3Cl)C2)cc1` [Compound 28, (2S,4S)-1-[(2-Chlorophenyl)methyl]-N-{2-[4-(dimethylamino)phenyl]ethyl}-4-{[(4-methoxyphenyl)methyl]amino}pyrrolidine-2-carboxamide] was tested, and the Kb [3] was 2080 ± 380 nM.

`CSc1ccc(CN[C@H]2C[C@@H](C(=O)NCCc3ccccc3)N(Cc3ccccc3Cl)C2)cc1` [Compound 44, (2S,4S)-1-[(2-Chlorophenyl)methyl]-4-{[(4-(methylthio)phenyl)methyl]amino}-N-(2-phenylethyl)pyrrolidine-2-carboxamide] was tested, and the Kb [1] was 1300 ± 140 nM and the Kb [2] was > 10000 nM.

In the case of `COc1ccc(CN[C@H]2C[C@@H](C(=O)N3CCN(c4ccccc4)CC3)N(Cc3ccccc3Cl)C2)cc1` [Compound 42, (3S,5S)-1-[(2-Chlorophenyl)methyl]-N-[(4-methoxyphenyl)methyl]-5-(4-phenylpiperazine-1-carbonyl)pyrrolidin-3-amine], the “type of antagonism in curve-shift assays” value [4] is reported as “insurmountable antagonism”.

`CCCCCCNC(=O)[C@@H]1C[C@H](NCc2ccc(OC)cc2)CN1Cc1ccccc1Cl` [Compound 18, (2S,4S)-1-[(2-Chlorophenyl)methyl]-4-{[(4-methoxyphenyl)methyl]amino}-N-hexylpyrrolidine-2-carboxamide] was tested, and the Kb [1] was 1980 ± 280 nM and the Kb [2] was 2480 ± 270 nM.

With `CCN(CC)C(=O)[C@@H]1C[C@H](NCc2ccc(OC)cc2)CN1Cc1ccccc1Cl` [Compound 22, (2S,4S)-1-[(2-Chlorophenyl)methyl]-N,N-diethyl-4-{[(4-methoxyphenyl)methyl]amino} pyrrolidine-2-carboxamide] the “NPFF2 antagonist activity (in words)” value ([3]; calcium mobilization assay) was “inactive”, the “Ca^2+ NPFF1 Ke” value [5, 9] was >10^b μM and the “NPFF1 antagonist activity (in words)” value ([5]; calcium mobilization assay) was “inactive”.

In the case of `COc1ccc(CN[C@H]2C[C@@H](C(=O)NCCCc3ccccc3)N(Cc3ccccc3Cl)C2)cc1` [Compound 25, (2S,4S)-1-[(2-Chlorophenyl)methyl]-4-{[(4-methoxyphenyl)methyl]amino}-N-(3-phenylpropyl)pyrrolidine-2-carboxamide], the IC50 [5] is reported as > 10 µM and the “NPFF1 antagonist activity (in words)” value ([5]; calcium mobilization assay) is reported as “completely abolished the activity”.

In the case of `CCCCNC(=O)[C@@H]1C[C@H](NCc2ccc(OC)cc2)CN1Cc1ccccc1Cl` [Compound 13, (2S,4S)-N-Butyl-1-[(2-chlorophenyl)methyl]-4-{[(4-methoxyphenyl)methyl]amino} pyrrolidine-2-carboxamide], the “Ca^2+ NPFF1 Ke” value [5, 9] is reported as 1.24 ± 0.14 µM.
